ChEMBL document CHEMBL1156948, “Statistical molecular design of a focused salicylidene acylhydrazide library and multivariate QSAR of inhibition of type III secretion in the Gram-negative bacterium Yersinia” (Bioorg Med Chem, 2010)
Activity calls are given as the source filed them. No rule for the calls is given here.

Each compound was assayed on Yersinia pseudotuberculosis YPIII (assay: Inhibition of T3S in Yersinia pseudotuberculosis YPIII expressing yopE-luxAB at 200 uM after 3 hrs by luciferase reporter gene assay).
Outline: (§1)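 Strain YPIII pIB102 (yopE-luxAB) grown overnight at room temperature in BHI with 5 mM EGTA and 20 mM MgCl2 (calcium depletion), adjusted to OD600 0.088–0.095. Compound added from DMSO at 1.56–200 µM final (eight concentrations). Shaken 1 h at room temperature, then 2 h at 37 °C. Decanal added and light emission read immediately. Triplicates, repeated at least three times.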
For `COc1cc([N+](=O)[O-])cc(/C=N/NC(=O)c2ccncc2)c1O`, the inhibition was 51%.
Work on `O=C(CC12CC3CC(CC(C3)C1)C2)N/N=C/c1cc([N+](=O)[O-])cc([N+](=O)[O-])c1O` yielded an inhibition of 13%.
For `COc1ccc(C(=O)N/N=C/c2cc(I)cc(I)c2O)cc1OC`, the inhibition was 40%.
For `O=C(COc1ccc(F)cc1)N/N=C/c1cc(I)cc(I)c1O`, the inhibition was 44%.
For `CCN(CC)c1ccc(/C=N/NC(=O)COc2ccc(F)cc2)c(O)c1`, the inhibition was 50%.

Each compound was assayed on Yersinia pseudotuberculosis YPIII (assay: Inhibition of T3S in Yersinia pseudotuberculosis YPIII expressing yopE-luxAB at 25 uM after 3 hrs by luciferase reporter gene assay).
Outline: as §1
With `COc1cc([N+](=O)[O-])cc(/C=N/NC(=O)c2ccncc2)c1O` the inhibition was 28%.
With `O=C(CC12CC3CC(CC(C3)C1)C2)N/N=C/c1cc([N+](=O)[O-])cc([N+](=O)[O-])c1O` the inhibition was 6%.
In the case of `COc1ccc(C(=O)N/N=C/c2cc(I)cc(I)c2O)cc1OC`, the inhibition is reported as 30%.
Compound `O=C(COc1ccc(F)cc1)N/N=C/c1cc(I)cc(I)c1O` has an inhibition of 21%.
`CCN(CC)c1ccc(/C=N/NC(=O)COc2ccc(F)cc2)c(O)c1` gave an inhibition of 35%.

These compounds were tested on Yersinia pseudotuberculosis (assay: Antibacterial activity against Yersinia pseudotuberculosis expressing pIB102 at 100 uM after 23 hrs by broth dilution assay).
Format: functional, organism-based
Outline: (§2)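 Wild-type pIB102 grown overnight in LB at room temperature, diluted to OD600 = 0.1 in LB with 2.5 mM CaCl2. Compound added from DMSO stock to final 50 and 100 µM. Incubated at 37 °C with absorbance at 595 nm read over 23 h.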
`COc1cc([N+](=O)[O-])cc(/C=N/NC(=O)c2ccncc2)c1O` was tested, and the Activity was “inactive”.
With `O=C(CC12CC3CC(CC(C3)C1)C2)N/N=C/c1cc([N+](=O)[O-])cc([N+](=O)[O-])c1O` the Activity was “inactive”.
In the case of `COc1ccc(C(=O)N/N=C/c2cc(I)cc(I)c2O)cc1OC`, the Activity is reported as “inactive”.
For `O=C(COc1ccc(F)cc1)N/N=C/c1cc(I)cc(I)c1O`, the Activity was “inactive”.
For `CCN(CC)c1ccc(/C=N/NC(=O)COc2ccc(F)cc2)c(O)c1`, the Activity was “inactive”.

These compounds were tested on Yersinia pseudotuberculosis YPIII (assay: Inhibition of T3S in Yersinia pseudotuberculosis YPIII expressing yopE-luxAB at 50 uM after 3 hrs by luciferase reporter gene assay).
Outline: as §1
For `COc1cc([N+](=O)[O-])cc(/C=N/NC(=O)c2ccncc2)c1O`, the inhibition was 35%.
Compound `O=C(CC12CC3CC(CC(C3)C1)C2)N/N=C/c1cc([N+](=O)[O-])cc([N+](=O)[O-])c1O` has an inhibition of 18%.
With `COc1ccc(C(=O)N/N=C/c2cc(I)cc(I)c2O)cc1OC` the inhibition was 24%.
Work on `O=C(COc1ccc(F)cc1)N/N=C/c1cc(I)cc(I)c1O` yielded an inhibition of 30%.
In the case of `CCN(CC)c1ccc(/C=N/NC(=O)COc2ccc(F)cc2)c(O)c1`, the inhibition is reported as 54%.

What follows are compounds tested on Yersinia pseudotuberculosis YPIII (assay: Inhibition of T3S in Yersinia pseudotuberculosis YPIII expressing yopE-luxAB at 3.13 uM after 3 hrs by luciferase reporter gene assay).
Outline: as §1
`COc1cc([N+](=O)[O-])cc(/C=N/NC(=O)c2ccncc2)c1O` was tested, and the inhibition was 8%.
For `O=C(CC12CC3CC(CC(C3)C1)C2)N/N=C/c1cc([N+](=O)[O-])cc([N+](=O)[O-])c1O`, the inhibition was -5%.
`COc1ccc(C(=O)N/N=C/c2cc(I)cc(I)c2O)cc1OC` was tested, and the inhibition was 4%.
Work on `O=C(COc1ccc(F)cc1)N/N=C/c1cc(I)cc(I)c1O` yielded an inhibition of 0%.
In the case of `CCN(CC)c1ccc(/C=N/NC(=O)COc2ccc(F)cc2)c(O)c1`, the inhibition is reported as 11%.

What follows are compounds tested on Escherichia coli (assay: Antibacterial activity against Escherichia coli DH5[alpha] at 100 uM after 23 hrs by broth dilution assay).
Format: functional, organism-based
Outline: (§3)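 Overnight LB culture of E. coli DH5α grown at 37 °C, diluted to OD600 0.1 in LB with 2.5 mM CaCl2; compound added from DMSO stock to final 50 or 100 µM. Incubated at 37 °C with absorbance at 595 nm followed over 23 h.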
In the case of `COc1cc([N+](=O)[O-])cc(/C=N/NC(=O)c2ccncc2)c1O`, the Activity is reported as “inactive”.
In the case of `O=C(CC12CC3CC(CC(C3)C1)C2)N/N=C/c1cc([N+](=O)[O-])cc([N+](=O)[O-])c1O`, the Activity is reported as “inactive”.
With `COc1ccc(C(=O)N/N=C/c2cc(I)cc(I)c2O)cc1OC` the Activity was “inactive”.
In the case of `O=C(COc1ccc(F)cc1)N/N=C/c1cc(I)cc(I)c1O`, the Activity is reported as “inactive”.
`CCN(CC)c1ccc(/C=N/NC(=O)COc2ccc(F)cc2)c(O)c1` was tested, and the Activity was “inactive”.

These compounds were tested on Yersinia pseudotuberculosis YPIII (assay: Inhibition of T3S in Yersinia pseudotuberculosis YPIII expressing yopE-luxAB at 6.25 uM after 3 hrs by luciferase reporter gene assay).
Outline: as §1
Compound `COc1cc([N+](=O)[O-])cc(/C=N/NC(=O)c2ccncc2)c1O` has an inhibition of 16%.
In the case of `O=C(CC12CC3CC(CC(C3)C1)C2)N/N=C/c1cc([N+](=O)[O-])cc([N+](=O)[O-])c1O`, the inhibition is reported as 1%.
`COc1ccc(C(=O)N/N=C/c2cc(I)cc(I)c2O)cc1OC` gave an inhibition of 19%.
In the case of `O=C(COc1ccc(F)cc1)N/N=C/c1cc(I)cc(I)c1O`, the inhibition is reported as 15%.
`CCN(CC)c1ccc(/C=N/NC(=O)COc2ccc(F)cc2)c(O)c1` was tested, and the inhibition was 17%.

What follows are compounds tested on Yersinia pseudotuberculosis YPIII (assay: Inhibition of T3S in Yersinia pseudotuberculosis YPIII expressing yopE-luxAB at 12.5 uM after 3 hrs by luciferase reporter gene assay).
Outline: as §1
Compound `COc1cc([N+](=O)[O-])cc(/C=N/NC(=O)c2ccncc2)c1O` has an inhibition of 21%.
Compound `O=C(CC12CC3CC(CC(C3)C1)C2)N/N=C/c1cc([N+](=O)[O-])cc([N+](=O)[O-])c1O` has an inhibition of 10%.
`COc1ccc(C(=O)N/N=C/c2cc(I)cc(I)c2O)cc1OC` was tested, and the inhibition was 23%.
Compound `O=C(COc1ccc(F)cc1)N/N=C/c1cc(I)cc(I)c1O` has an inhibition of 18%.
Work on `CCN(CC)c1ccc(/C=N/NC(=O)COc2ccc(F)cc2)c(O)c1` yielded an inhibition of 23%.

Each compound was assayed on Yersinia pseudotuberculosis (assay: Antibacterial activity against Yersinia pseudotuberculosis expressing pIB102 at 50 uM after 23 hrs by broth dilution assay).
Format: functional, organism-based
Outline: as §2
`COc1cc([N+](=O)[O-])cc(/C=N/NC(=O)c2ccncc2)c1O` was tested, and the Activity was “inactive”.
In the case of `O=C(CC12CC3CC(CC(C3)C1)C2)N/N=C/c1cc([N+](=O)[O-])cc([N+](=O)[O-])c1O`, the Activity is reported as “inactive”.
With `COc1ccc(C(=O)N/N=C/c2cc(I)cc(I)c2O)cc1OC` the Activity was “inactive”.
With `O=C(COc1ccc(F)cc1)N/N=C/c1cc(I)cc(I)c1O` the Activity was “inactive”.
In the case of `CCN(CC)c1ccc(/C=N/NC(=O)COc2ccc(F)cc2)c(O)c1`, the Activity is reported as “inactive”.

What follows are compounds tested on Escherichia coli (assay: Antibacterial activity against Escherichia coli DH5[alpha] at 50 uM after 23 hrs by broth dilution assay).
Format: functional, organism-based
Outline: as §3
In the case of `COc1cc([N+](=O)[O-])cc(/C=N/NC(=O)c2ccncc2)c1O`, the Activity is reported as “inactive”.
With `O=C(CC12CC3CC(CC(C3)C1)C2)N/N=C/c1cc([N+](=O)[O-])cc([N+](=O)[O-])c1O` the Activity was “inactive”.
For `COc1ccc(C(=O)N/N=C/c2cc(I)cc(I)c2O)cc1OC`, the Activity was “inactive”.
For `O=C(COc1ccc(F)cc1)N/N=C/c1cc(I)cc(I)c1O`, the Activity was “inactive”.
For `CCN(CC)c1ccc(/C=N/NC(=O)COc2ccc(F)cc2)c(O)c1`, the Activity was “inactive”.

The compounds below were run on Yersinia pseudotuberculosis YPIII (assay: Inhibition of T3S in Yersinia pseudotuberculosis YPIII expressing yopE-luxAB at 100 uM after 3 hrs by luciferase reporter gene assay).
Outline: as §1
In the case of `COc1cc([N+](=O)[O-])cc(/C=N/NC(=O)c2ccncc2)c1O`, the inhibition is reported as 42%.
`O=C(CC12CC3CC(CC(C3)C1)C2)N/N=C/c1cc([N+](=O)[O-])cc([N+](=O)[O-])c1O` showed an inhibition of 20%.
`COc1ccc(C(=O)N/N=C/c2cc(I)cc(I)c2O)cc1OC` showed an inhibition of 33%.
`O=C(COc1ccc(F)cc1)N/N=C/c1cc(I)cc(I)c1O` was tested, and the inhibition was 36%.
Work on `CCN(CC)c1ccc(/C=N/NC(=O)COc2ccc(F)cc2)c(O)c1` yielded an inhibition of 58%.
